Results from ChEMBL document CHEMBL4196237, “Heterocoumarins Are Selective Carbonic Anhydrase IX and XII Inhibitors with Cytotoxic Effects against Cancer Cells Lines” (ACS Med Chem Lett, 2018).
Active and inactive are the calls of the source. No cut-off for these calls is given here.

Key:
[1] = target: Carbonic anhydrase 2 (Homo sapiens, UniProt P00918); assay: Inhibition of recombinant human carbonic anhydrase 2 incubated 6 h prior to testing by CO2 hydration based stopped-flow assay
[2] = target: Carbonic anhydrase 9 (Homo sapiens, UniProt Q16790); assay: Inhibition of recombinant human carbonic anhydrase 9 incubated 15 mins prior to testing by CO2 hydration based stopped-flow assay
[3] = target: Carbonic anhydrase 1 (Homo sapiens, UniProt P00915); assay: Inhibition of recombinant human carbonic anhydrase 1 incubated 6 h prior to testing by CO2 hydration based stopped-flow assay
Sequence of Carbonic anhydrase 1 (P00915 whole entry): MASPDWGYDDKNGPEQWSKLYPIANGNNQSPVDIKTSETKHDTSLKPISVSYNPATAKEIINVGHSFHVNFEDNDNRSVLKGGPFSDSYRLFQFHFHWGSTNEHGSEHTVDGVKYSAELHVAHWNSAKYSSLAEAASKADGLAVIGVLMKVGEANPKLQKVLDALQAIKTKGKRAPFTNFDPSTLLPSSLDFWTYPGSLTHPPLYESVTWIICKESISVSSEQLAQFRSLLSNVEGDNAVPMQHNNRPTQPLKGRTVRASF

[4] = target: T1, Carbonic anhydrase 12 (Homo sapiens, UniProt O43570); assay: Inhibition of recombinant human carbonic anhydrase 12 incubated 6 h prior to testing by CO2 hydration based stopped-flow assay
T1 sequence (O43570 whole entry): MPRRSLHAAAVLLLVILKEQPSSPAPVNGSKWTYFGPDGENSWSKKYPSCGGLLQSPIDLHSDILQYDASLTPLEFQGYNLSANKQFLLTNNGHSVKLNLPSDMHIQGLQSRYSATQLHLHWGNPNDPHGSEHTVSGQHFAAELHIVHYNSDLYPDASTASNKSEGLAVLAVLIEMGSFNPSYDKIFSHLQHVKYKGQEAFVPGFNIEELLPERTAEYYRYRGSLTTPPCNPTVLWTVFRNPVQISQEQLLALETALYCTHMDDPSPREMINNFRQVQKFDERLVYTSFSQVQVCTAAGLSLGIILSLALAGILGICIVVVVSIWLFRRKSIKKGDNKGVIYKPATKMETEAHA

[5] = system: PC-3; assay: Cytotoxicity against human PC3 cells assessed as cell viability at 300 uM after 48 hrs under normoxic conditions by MTT assay relative to control; type: functional; conditions: PC-3, 48 h, read-out: Activity
Method in brief: (§1)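 PC3 human prostate cancer cells incubated 48 h with compound at a range of concentrations, under normoxia or under hypoxia (1% O2). Viability is expressed relative to control, with significance tested against control at p < 0.05, 0.01 and 0.001.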

[6] = system: MDA-MB-231; assay: Cytotoxicity against human MDA-MB-231 cells assessed as reduction in cell viability at 300 uM after 48 hrs under normoxic conditions by MTT assay relative to control; type: functional
[7] = system: MDA-MB-231; assay: Cytotoxicity against human MDA-MB-231 cells assessed as reduction in cell viability at 30 uM after 48 hrs under hypoxic conditions by MTT assay relative to control; type: functional
[8] = system: MDA-MB-231; assay: Cytotoxicity against human MDA-MB-231 cells assessed as reduction in cell viability at 300 uM after 48 hrs under hypoxic conditions by MTT assay relative to control; type: functional
[9] = system: PC-3; assay: Cytotoxicity against human PC3 cells assessed as cell viability at 300 uM after 48 hrs under hypoxic conditions by MTT assay relative to control; type: functional; conditions: PC-3, 48 h, read-out: Activity
Method in brief: as §1

[10] = system: PC-3; assay: Cytotoxicity against human PC3 cells assessed as cell viability at 30 uM after 48 hrs under hypoxic conditions by MTT assay relative to control; type: functional; conditions: PC-3, 48 h, read-out: Activity
Method in brief: as §1

[11] = system: PC-3; assay: Cytotoxicity against human PC3 cells assessed as cell viability at 30 uM after 48 hrs under normoxic conditions by MTT assay relative to control; type: functional; conditions: PC-3, 48 h, read-out: Activity
Method in brief: as §1

[12] = target: T1, Carbonic anhydrase 12; assay: Inhibition of recombinant human carbonic anhydrase 12 incubated 15 mins prior to testing by CO2 hydration based stopped-flow assay
[13] = system: PC-3; assay: Cytotoxicity against human PC3 cells assessed as cell viability at higher concentration after 48 hrs under normoxic conditions by MTT assay relative to control; type: functional
Method in brief: as §1

[14] = system: MDA-MB-231; assay: Cytotoxicity against human MDA-MB-231 cells assessed as reduction in cell viability at 30 uM after 48 hrs under normoxic conditions by MTT assay relative to control; type: functional
[15] = system: PC-3; assay: Cytotoxicity against human PC3 cells assessed as cell viability at 100 to 300 uM after 48 hrs under hypoxic conditions by MTT assay relative to control; type: functional
Method in brief: as §1

[16] = system: MDA-MB-231; assay: Cytotoxicity against human MDA-MB-231 cells assessed as reduction in cell viability at 1 to 300 uM after 48 hrs under hypoxic conditions by MTT assay; type: functional, cell-based
[17] = system: MDA-MB-231; assay: Cytotoxicity against human MDA-MB-231 cells assessed as reduction in cell viability at 1 to 300 uM after 48 hrs under normoxic conditions by MTT assay; type: functional, cell-based
[18] = system: PC-3; assay: Cytotoxicity against human PC3 cells assessed as reduction in cell viability at 1 to 300 uM after 48 hrs under normoxic conditions by MTT assay; type: functional, cell-based
Method in brief: as §1

[19] = system: PC-3; assay: Cytotoxicity against human PC3 cells assessed as reduction in cell viability at 1 to 300 uM after 48 hrs under hypoxic conditions by MTT assay; type: functional, cell-based
Method in brief: as §1

Structure (SMILES)	Ki [1]	Ki [2]	Ki [3]	also measured
O=c1ccc2cccc(Cl)c2[nH]1	> 10 µM	23 nM	> 10 µM	–
Cn1c(=O)ccc2ccccc21	> 10 µM	44.6 nM	> 10 µM	Ki [4]: 83.5 nM
O=c1ccc2ccccc2[se]1	> 10 µM	26.3 nM	> 10 µM	viability at 300 µM [5]: 68%; Activity [6]: 28%; Activity [7]: >50%; Activity [8]: 90%; viability at 300 µM [9]: 68%
O=c1ccc2cccc(Br)c2[nH]1	> 10 µM	23.4 nM	> 10 µM	–
S=c1ccc2ccccc2[se]1	> 10 µM	39.5 nM	> 10 µM	–
Cc1ccc2[nH]c(=O)ccc2c1	> 10 µM	123 nM	> 10 µM	–
O=c1ccc2ccccc2[te]1	> 10 µM	59 nM	> 10 µM	Activity [8]: 22%; viability at 30 µM [10]: 71%; viability at 30 µM [11]: 54%; Ki [12]: 8.2 nM; Activity [13]: 19%; Activity [14]: 15.9%; Activity [15]: 38%
Cc1ccc2[se]c(=O)ccc2c1	> 10 µM	56.1 nM	> 10 µM	Ki [12]: 7.6 nM
Cc1ccc2[se]c(=S)ccc2c1	> 10 µM	59.9 nM	> 10 µM	viability at 30 µM [10]: 79%; viability at 30 µM [11]: 51%; Activity [14]: 61%; Activity [16]: inactive
Cn1c(=[Se])ccc2ccccc21	> 10 µM	172 nM	> 10 µM	Ki [12]: 86.4 nM
Oc1ccc2ccccc2n1	> 10 µM	–	> 10 µM	–
[Se]=c1ccc2ccccc2[nH]1	> 10 µM	54.4 nM	> 10 µM	Activity [17]: inactive; Activity [18]: inactive; Activity [19]: inactive; Activity [16]: inactive
O=c1ccc2cccc(F)c2[nH]1	> 10 µM	58.8 nM	> 10 µM	–
